Measured values published in PMC4357494 (Journal of molecular biology, 2014).
Where a SMILES comes first, the peptide text is derived from it.

Key:
[1] = biological target: Bcl-xL (residues 1-209) (Homo sapiens, UniProt Q07817); test: Fluorescence polarization competition binding assay, Bcl-xL; conditions: FP competition with 23-mer fluorescently labeled Bim-BH3
[2] = biological target: Bcl-2 (residues 1-217) (Homo sapiens, UniProt P10415); test: Fluorescence polarization competition binding assay, Bcl-2; conditions: FP competition with fluorescein 18-residue Bim-BH3
Chain of Bcl-2 (residues 1-217) (P10415 1-217): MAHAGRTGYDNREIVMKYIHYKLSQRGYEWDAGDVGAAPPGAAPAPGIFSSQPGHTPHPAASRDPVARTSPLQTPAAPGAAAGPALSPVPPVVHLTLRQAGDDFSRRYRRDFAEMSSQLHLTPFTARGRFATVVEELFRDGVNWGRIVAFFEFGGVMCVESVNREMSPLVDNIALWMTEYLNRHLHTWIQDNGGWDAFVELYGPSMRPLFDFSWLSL
How it was run: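 Human Bcl-2 (residues 1-217), expressed in E. coli. Buffer: 20 mM sodium phosphate, 50 mM NaCl, 1 mM EDTA, 0.001% Triton X, 5% DMSO, pH 7.8, 25 °C. Competition: test peptide serially diluted, 10 nM fluorescein Bim-BH3 added, 15 min at RT, then 50 nM Bcl-2 (final). Anisotropy read over 2-48 h, then curves fit. Direct: titrated protein, 10 nM probe, read 4-24 h.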

[3] = biological target: T1, Bcl-w (residues 1-164) (Homo sapiens, UniProt Q92843); test: Fluorescence polarization competition binding assay, Bcl-w; conditions: FP competition with fluorescein 18-residue Bim-BH3
T1 sequence (Q92843 1-164): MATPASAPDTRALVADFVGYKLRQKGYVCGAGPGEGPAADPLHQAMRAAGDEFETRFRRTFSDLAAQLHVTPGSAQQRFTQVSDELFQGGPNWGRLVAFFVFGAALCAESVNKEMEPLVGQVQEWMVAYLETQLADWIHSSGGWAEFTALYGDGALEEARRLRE
How it was run: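 E. coli-expressed Bcl-w (residues 1-164), 50 nM final, competed against 10 nM N-terminal fluorescein 18-mer Bim-BH3. Unlabeled peptide serially diluted and premixed with tracer 15 min before protein. Buffer: 20 mM sodium phosphate, 50 mM NaCl, 1 mM EDTA, 0.001% Triton X, 5% DMSO, pH 7.8, 25 °C.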

[4] = biological target: Mcl-1 (residues 172-327) (Homo sapiens, UniProt Q07820); test: Fluorescence polarization binding assay, Mcl-1
Chain of Mcl-1 (residues 172-327) (Q07820 172-327): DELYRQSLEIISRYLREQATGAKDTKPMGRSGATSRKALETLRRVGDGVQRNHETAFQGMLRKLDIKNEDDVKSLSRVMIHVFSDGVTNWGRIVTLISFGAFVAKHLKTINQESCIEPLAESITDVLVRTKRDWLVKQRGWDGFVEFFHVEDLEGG
How it was run: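 E. coli-expressed Mcl-1 (residues 172-327) in competition FP: 20 mM sodium phosphate, 50 mM NaCl, 1 mM EDTA, 0.001% Triton X, 5% DMSO, pH 7.8, 25 °C. Serially diluted unlabeled peptide plus 10 nM fluorescein tracer, 15 min, then protein. Tracer is 18-mer Bim-BH3 with 50 nM Mcl-1, or 23-mer Hrk-BH3 with 500 nM Mcl-1.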

[5] = test system: Mcl-1 2640 cells (Mcl-1 dependent); test: BH3 profiling, Mcl-1 2640; assay type: cell-based, murine; conditions: 5 μM peptide
How it was run: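 Myc-driven murine leukemia line, Mcl-1 dependent, grown in RPMI 1640 with 10% FBS and […] 2-mercaptoethanol. Permeabilized cells at 2×10^4/well, triplicate wells, exposed to peptides including 5 μM. JC-1 read-out; depolarization expressed as percentage relative to FCCP (full) and DMSO (none). At least three biological replicates.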

[6] = test system: DHL10 cells; test: BH3 profiling, DHL10; assay type: cell-based; conditions: Bax- and Bak-deleted cell line
How it was run: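 Test peptides (N-acetylated, C-amidated) titrated onto permeabilized Su-DHL10 cells (RPMI 1640, 10% FBS), 2×10^4 cells/well, triplicate wells per concentration. JC-1 fluorescence gives membrane-potential loss, normalized as 1 – [(Dsample–DFCCP)/(DDMSO–DFCCP)] against FCCP and DMSO. EC50 from global fit with linked baselines; at least three biological replicates, 2-3 days of culture apart.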

[7] = biological target: MDA-MB-231 cells (Bcl-xL dependent) (Homo sapiens, UniProt Q07817)
Chain of MDA-MB-231 cells (Bcl-xL dependent) (Q07817 1-209): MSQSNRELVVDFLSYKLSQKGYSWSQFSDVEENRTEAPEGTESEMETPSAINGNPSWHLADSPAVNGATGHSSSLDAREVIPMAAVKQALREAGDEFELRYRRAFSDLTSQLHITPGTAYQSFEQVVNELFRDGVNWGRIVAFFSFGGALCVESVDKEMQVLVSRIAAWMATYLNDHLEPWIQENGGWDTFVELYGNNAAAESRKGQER

[8] = biological target: primary human platelets (Bcl-xL dependent) (Homo sapiens, UniProt Q07817); conditions: primary human platelet samples
Chain of primary human platelets (Bcl-xL dependent) (Q07817 1-209): as above

[9] = test system: Bcl-2 3256 cells (Bcl-2 dependent)

Chain of Bcl-xL (residues 1-209) (Q07817 1-209): as above

`CC[C@H](C)[C@H](NC(=O)[C@H](CCC(=O)O)NC(=O)[C@@H]1CCCN1C(=O)[C@H](CCCNC(=N)N)NC(C)=O)C(=O)N[C@@H](Cc1c[nH]c2ccccc12)C(=O)N[C@@H](Cc1ccc(O)cc1)C(=O)N[C@@H](C)C(=O)N[C@@H](CCC(N)=O)C(=O)N[C@@H](CCC(=O)O)C(=O)N[C@@H](CC(C)C)C(=O)N[C@@H](CCCCN)C(=O)N[C@@H](CCCNC(=N)N)C(=O)N[C@@H](Cc1ccccc1)C(=O)NCC(=O)N[C@@H](CC(=O)O)C(=O)N[C@@H](CCC(=O)O)C(=O)N[C@@H](Cc1ccccc1)C(=O)N[C@@H](CC(N)=O)C(=O)N[C@@H](C)C(=O)N[C@@H](Cc1ccc(O)cc1)C(=O)N[C@@H](Cc1ccc(O)cc1)C(=O)N[C@@H](C)C(=O)N[C@@H](CCCNC(=N)N)C(N)=O` [XXA1_G2gE] (Ac-RPEIWYAQELKRFGDEFNAYYAR-NH2) was tested, and the “binding to Bcl-xL relative to XXA1 (in words)” value [1] was “bound more tightly than XXA1”, the “binding to Bcl-2 (in words)” value [2] was “bound tighter than XXA1” and the “binding to Bcl-w (in words)” value [3] was “bound tighter than XXA1”. The Ki [4] was roughly 31 nM, the “competition with fluorescently labeled Bim-BH3 for binding to Mcl-1 (in words)” value ([4]; FP competition) was “Neither XXA1 nor XXA1_G2gE could compete” and the “depolarization in the Mcl-1 dependent line (in words)” value [5] was “low amount of depolarization”. The “non-specific pore forming activities” value [6] was “None”, the “potency relative to Bad” value [7] was ~ 7 fold and the “depolarization of platelets (in words)” value [8] was “potent depolarization”. It also gave an EC50 [9] of 141 ± 50 nM.
